Rows were chosen to be rich in hits. Some 3.7% of all compounds tested hit in one or more screens of this group.
Arbovirus inh = antivirals against arbovirus infection, primary screen, cell-based, full library, 10K replicate subset; inhibition, % at 10 µM; AID 1251, 2008; 0.37% of 200,000 active; arbovirus infection cell-based antiviral screen; in the data active = inhibition above about 30%
Calpain2 inh = inhibitors of pig calpain II, primary screen, biochemical, fluorogenic peptide substrate, 1536-well; purified calpain II, 30 min; inhibition, % at 16 µM; 0.37% of 220,000 active;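 active = inhibition above about 50%, limit read from the data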
Cl transport mod = KCC2 cotransporter modulators, thallium flux, primary screen, cell-based, HEK293 KCC2, FluoZin-2 fluorescence, MLSMR; Solute carrier family 12 member 5 (Homo sapiens), Q9H2X9; KCC2 cells, thallium flux FluoZin-2 fluorescence; B-score of Tl+ flux slope (higher = more flux/activation; lower = inhibition) at 10 µM; 2.2% of 190,000 active;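 active = thallium flux slope and its plate-corrected score both differing from the plate sample mean at a set confidence after two filtering rounds, in either direction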;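 note: slope of fluorescence scaled to starting intensity during 10 to 20 s after thallium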
Mdm2 ligase inh = MDM2-luciferase reporter signal enhancers, primary screen, MDM2 E3 ligase inhibitor project, cell-based, luminescence, 1536-well. E3 ubiquitin-protein ligase Mdm2 (Homo sapiens), Q00987. cell-based MDM2 ubiquitination luciferase reporter, 2 h; 0 = plate control, 100 = twice control, blank-subtracted. signal enhancement, % at 5 µM. 0.11% of 210,000 active. AID 1230, 2008;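 active = signal enhancement of 30% or more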;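 note: luminescence tracks abundance of the self-degrading MDM2-luciferase fusion protein; higher signal means inhibition of MDM2 E3 ligase activity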
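Assay system: stable mammalian line carrying autodegrading MDM2–luciferase fusion reporter; Input: 2000 cells in each well; Compound dosing: single-point 5 µM; Schedule: 2 h compound exposure at 37 °C; Signal: SteadyLite luciferase luminescence after 15 min room-temperature reagent incubation; Evaluation: % luminescence enhancement versus blank-corrected plate control mean; Benchmarks: plate controls and plate blanks.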
PKD1 kinase inh = inhibitors of human PKD1 kinase, biochemical, fluorescence polarization; PKD1 kinase fluorescence polarization assay; inhibition, % (concentration not given with the values); 0.056% of 200,000 active; AID 797, 2007; in the data active = inhibition above about 50%
ROMK mod = ROMK potassium channel modulators, primary screen, cell-based, thallium flux, MLSMR library; Tet-inducible ROMK, thallium flux fluorescence; actives lie on both sides; 2% of 130,000 active; B-score at 10 µM; ATP-sensitive inward rectifier potassium channel 1 (Homo sapiens), P48048;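 active = signal ratio slope over the read window, or its plate-corrected B-score, at least 3 SD from the plate mean, either direction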;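 note: B-score of the F/F0 ratio slope over 7 to 12 s after thallium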
Target sequence (P48048 whole entry, looked up): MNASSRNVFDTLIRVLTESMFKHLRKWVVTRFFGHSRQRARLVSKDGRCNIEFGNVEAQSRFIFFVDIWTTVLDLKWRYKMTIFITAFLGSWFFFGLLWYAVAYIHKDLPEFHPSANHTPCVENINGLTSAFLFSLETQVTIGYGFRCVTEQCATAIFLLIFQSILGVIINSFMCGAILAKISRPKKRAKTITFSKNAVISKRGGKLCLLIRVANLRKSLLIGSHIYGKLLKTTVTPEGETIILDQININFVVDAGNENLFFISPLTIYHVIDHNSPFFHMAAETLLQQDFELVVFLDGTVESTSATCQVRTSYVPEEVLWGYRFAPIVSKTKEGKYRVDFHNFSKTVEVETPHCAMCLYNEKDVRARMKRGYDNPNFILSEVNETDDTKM
KCC2 sec1 = KCC2 modulators in sodium-free buffer, confirmation, cell-based, HEK293 KCC2, thallium flux, secondary assay; shares compounds with Cl transport mod; FluoZin2 fluorescence; stronger effect = higher value; normalised thallium flux (F/F0 slope) at 10 µM; 15% of 3,700 active;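 active = thallium flux slope above the same plate's solvent-only control mean plus 3 SD; inconclusive = the two replicate wells disagree; inactive = no significant difference from solvent-only control wells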
KCC2 bumet counter = thallium flux persisting under bumetanide in KCC2 cells, confirmation, counter-screen for KCC2 modulator project, cell-based, HEK293 KCC2, FluoZin2, secondary assay 3. 49% of 3,700 active. HEK293-KCC2 + bumetanide/ouabain; stronger effect = higher value. shares compounds with Cl transport mod. normalized thallium flux at 10 µM. AID 1714, 2009;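 active = thallium entry rate above the same plate's blocked-transporter control wells by more than 3 SD; inconclusive = the two repeat wells disagree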;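 note: raw slope of fluorescence over initial fluorescence between 10 and 20 s after thallium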
KCC2 sec2 = KCC2 modulators without ouabain present, confirmation, cell-based, HEK293 KCC2, thallium flux, FluoZin2, secondary assay 2; shares compounds with Cl transport mod; thallium flux FluoZin2 fluorescence; actives lie on both sides; F/F0 rise rate, 10–20 s post-thallium; normalized thallium flux at 10 µM; 23% of 3,700 active; AID 1715, 2009;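 active = thallium flux slope more than 3 SD above or below the plate's solvent-only control mean, mostly below; inconclusive = the two repeat wells disagreed; inactive = no significant shift from solvent-only controls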;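 note: raw slope with 0.1% DMSO as baseline and bumetanide as block control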
HEK counter1 = thallium flux modulation in parental HEK cells, confirmation, counter-screen for KCC2 modulator project, cell-based, counterscreen 1; shares compounds with Cl transport mod; HEK293 parental cells, thallium flux FluoZin2, ouabain; baseline-ratio fluorescence slope, 10–20 s after thallium; thallium flux rate (normalised fluorescence) at 10 µM; 46% of 3,700 active;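 active = thallium flux rate significantly above the same plate's solvent-only control wells, beyond their mean plus 3 SD; inconclusive = the two replicate wells gave conflicting results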
KCC2 retest ouab = KCC2 inhibitors and activators, ouabain retest, confirmation, HEK-KCC2 cells | shares compounds with Cl transport mod | raw Tl+ flux slope (below DMSO = inhibition, above = activation) at 10 µM | HEK293-KCC2, thallium flux FluoZin2 fluorescence; bidirectional: low = inhibitor, high = activator | AID 1717, 2009 | 48% of 3,700 active;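 active = thallium flux slope beyond 3 SD from same-plate DMSO control mean in most replicates, usually higher, sometimes lower; inconclusive = repeat tests gave conflicting results; inactive = no significant difference from controls in most replicates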;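 note: slope of initial-normalized fluorescence between seconds 10 and 20 after thallium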
HEK counter2 = native HEK Tl+ uptake effects, second counter-screen – HEK cells, counterscreen 2, counter-screen for KCC2 modulator project, confirmation. HEK293 parental, thallium flux FluoZin-2 fluorescence slope. AID 1718, 2009. 33% of 3,700 active. shares compounds with Cl transport mod. thallium flux slope at 10 µM;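 active = thallium flux slope above the same plate's solvent-control mean plus 3 SD in both duplicate wells; inconclusive = duplicate wells that disagreed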;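 note: run without ouabain in cells lacking the KCC2 cotransporter; slope of fluorescence scaled to its starting value between 10 and 20 s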
Starred values were filed as active, the others as inactive; ? = inconclusive; . = not tested or not shown.

SMILES	Arbovirus inh	Calpain2 inh	Cl transport mod	Mdm2 ligase inh	PKD1 kinase inh	ROMK mod	KCC2 sec1	KCC2 bumet counter	KCC2 sec2	HEK counter1	KCC2 retest ouab	HEK counter2
O=C(COC(=O)COc1ccc(Cl)cc1)Nc1ccc(N2CCOCC2)cc1	-1	-15	-0.045	-14	-2	-0.022	.	.	.	.	.	.
C=CCn1c(SCCCc2ccccc2)nc2c1c(=O)[nH]c(=O)n2C	-13	18	-3.7*	-8	-1	.	0.0073	0.0044	0.033	?	0.019	0.01
CC1CCN(c2c(NCC3CCC(C(=O)NCCc4ccccc4)CC3)c(=O)c2=O)CC1 (stereo unspecified)	0	-1	-4.7*	.	-11	-0.15	0.0054	0.0053	?	0.0072	0.018	0.011
COc1ccc(-c2cc(C(F)(F)F)nc(-n3ccnc3)n2)cc1	0	-55	0.14	0	-3	0.062	.	.	.	.	.	.
C=CCc1cccc2cc(C(=O)N3CCN(c4ccccn4)CC3)c(=O)oc12	14	0	-0.73	-6	-6	-0.37	.	.	.	.	.	.
CCOC(=O)C1CCN(c2c(NC3CCCc4ccccc43)c(=O)c2=O)CC1 (stereo unspecified)	-4	-9	-0.065	-11	4	.	.	.	.	.	.	.
Cc1cc(C)c2nc(SCC(=O)NNC(=O)c3ccco3)c(C)cc2c1	1	17	4.8*	-9	-3	-0.38	0.016	0.021*	0.033	0.0098*	0.018	0.013*
CCOC(=O)c1ccccc1NC(=O)Nc1ccc(OC)c(OC)c1	1	-13	.	-11	11	.	.	.	.	.	.	.
O=C(COc1cccc(Br)c1)NN=C1c2ccccc2-c2ccccc21	-10	-6	1.5	-11	6	.	.	.	.	.	.	.
COc1cc(CNCc2c[nH]c3ccccc23)cc(OC)c1	0	-7	0.74	-3	6	-3.4	.	.	.	.	.	.
Cc1ccc(CCNC(=O)C2CCC(CNc3c(N4CCCC4)c(=O)c3=O)CC2)cc1 (stereo unspecified)	10	5	.	-7	-7	.	0.0079	?	0.034	?	0.019	0.011
Cc1nc(SCC(=O)Nc2cc(C(N)=O)cc(C(N)=O)c2)c2c(C)c(C)sc2n1	.	13	38*	-4	.	1.2	?	0.042*	0.04	0.052*	0.045*	0.022*
CC1=CCCC(C)(C)C1/C=C/C(C)=N/NC(=O)c1ccncc1 (stereo unspecified)	-3	0	5.3*	1	-2	-0.9	?	0.046*	0.032	0.016*	?	0.012*
S=c1[nH]nc(COc2cccc(Cl)c2)n1Cc1ccccc1	2	-14	20*	-15	-5	-0.32	0.01	0.028*	0.034	0.015*	?	0.012*
Cc1cc([N+](=O)[O-])nn1CCC(=O)Nc1nccs1	6	-32	-0.038	1	0	0.48	.	.	.	.	.	.
O=c1c2ccccc2[nH]c(=S)n1CCc1ccccc1	3	3	29*	5	3	1.2	0.027*	0.072*	0.038	0.11*	0.061*	0.055*
CC(=O)N1CC=C2C(C#N)=C(N)C(C#N)(C#N)[C@H](c3ccoc3)[C@H]2C1	4	-14	0.51	-14	-6	-0.75	.	.	.	.	.	.
CC(C)(C)c1ccc(NC(=O)C(=O)C2C(=O)Nc3ccccc32)cc1 (stereo unspecified)	14	-90	7.9*	-2	-2	0.0085	0.0057	0.025*	?	0.018*	0.028*	0.02*
NNC(=O)Cn1c(SCc2ccccc2)nc2ccccc21	-6	30	-3.3*	-15	6	-0.083	0.0074	0.0045	0.03	0.0074	0.018	0.0099
O=C1NC(CCc2ccccc2)C(=O)N1CCOc1ccccc1 (stereo unspecified)	8	-10	-0.84	-5	4	-0.11	.	.	.	.	.	.
CC(=O)OCC(OC(C)=O)C(OC(C)=O)C(OC(C)=O)C(=O)Nc1ccccc1 (stereo unspecified)	-1	-8	-0.35	-15	-2	-1	.	.	.	.	.	.
Cc1sc2ncn(CC(=O)OCC(=O)NC(C)(C)C)c(=O)c2c1C	5	2	.	-19	0	.	0.0068	0.005	0.03	0.008	0.019	0.011
O=C(CSc1nccc(=O)[nH]1)N1CCc2ccccc2C1	-1	-4	-4.9*	-14	-2	-0.52	0.0057	0.005	0.023*	0.0069	0.015*	0.0092
S=c1sc2c(Cl)ncnc2n1-c1ccccc1	-35	-19	-4.3*	17	-1	0.023	0.0058	0.0046	0.033	0.0073	0.019	0.01
O=S(=O)(c1ccccc1)c1cnc(-c2ccccc2)nc1N1CCCCC1	3	10	-0.31	-23	-2	0.16	.	.	.	.	.	.
O=C(NC1CCCC1)C1CCN(C(=O)c2ccc(-c3ccccc3)cc2)CC1	-12	-10	.	-27	-13	.	.	.	.	.	.	.
Cc1ccc(Nc2nc(NCc3ccco3)c3ccccc3n2)cc1	-26	-66	0.97	-24	-8	-0.23	.	.	.	.	.	.
CC(C)C(c1nnnn1C(C)(C)C)N1CCC(Cc2ccccc2)CC1 (stereo unspecified)	5	16	0.032	3	15	-1.5	.	.	.	.	.	.
O=C(c1ccccc1)C(Nc1ccccn1)c1ccccc1 (stereo unspecified)	2	-4	0.75	0	0	-0.054	.	.	.	.	.	.
